# Assay results pooled from the literature.
# Compare with care: the assays were run in different laboratories.
# Organism: Staphylococcus aureus
# Read-out: microbial growth
Structure (SMILES),assay,system,setting,MIC
CN[C@H](CC(C)C)C(=O)N[C@H]1C(=O)N[C@@H](CC(N)=O)C(=O)N[C@H]2C(=O)N[C@H]3C(=O)N[C@H](C(=O)N[C@H](C(=O)O)c4cc(O)cc(O)c4-c4cc3ccc4O)[C@H](O)c3ccc(c(Cl)c3)Oc3cc2cc(c3O[C@@H]2O[C@H](CO)[C@@H](O)[C@H](O)[C@H]2O[C@H]2C[C@](C)(N)[C@H](O)[C@H](C)O2)Oc2ccc(cc2Cl)[C@H]1O,broth dilution,ATCCBAA44,,1 mg/L
N=C(N)NN=Cc1ccc(OC/C=C\COc2ccc(C=NNC(=N)N)cc2)cc1,,USA300,16 h,≤ 3 mg/L
CC1(C)S[C@@H]2[C@H](NC(=O)Cc3ccccc3)C(=O)N2[C@H]1C(=O)O,,NCTC8325,,0.06 to 0.12 µM
O=C1NC(=S)S/C1=C\c1ccc(-c2ccc(N(c3ccccc3)c3ccccc3)cc2)cc1,broth dilution,ATCC25923,,250 mg/L
CC(C)Oc1c(NC(=O)c2ccc(NC(=O)[C@H](CC(N)=O)NC(=O)c3ccc(NC(=O)c4ccc(C#N)cc4)cc3)cc2)ccc(C(=O)O)c1O,,ATCC29213,,> 64 mg/L
COc1c(C)c(OC(=O)c2ccccc2)c(C)c(O)c1C(=O)/C=C/c1ccccc1,broth dilution,ATCC25923,,5000 mg/L
O=C(Cc1ccc(Cl)c(C(F)(F)F)c1)Nc1ccc2c(c1)OC(F)(F)O2,,NCTC8325,24 h,> 100 µM
Oc1cccc(-c2nc3ccccc3[nH]2)c1,broth dilution,ATCC29213 MSSA,,64 mg/L
CN[C@H](CC(C)C)C(=O)N[C@H]1C(=O)N[C@@H](CC(N)=O)C(=O)N[C@H]2C(=O)N[C@H]3C(=O)N[C@H](C(=O)N[C@H](C(=O)O)c4cc(O)cc(O)c4-c4cc3ccc4O)[C@H](O)c3ccc(c(Cl)c3)Oc3cc2cc(c3O[C@@H]2O[C@H](CO)[C@@H](O)[C@H](O)[C@H]2O[C@H]2C[C@](C)(N)[C@H](O)[C@H](C)O2)Oc2ccc(cc2Cl)[C@H]1O,broth dilution,ATCC29213,,1 mg/L
CC[C@H](CO)Nc1nc(NCc2ccccc2)c2ncn(C(C)C)c2n1,,NCTC8325,,> 30 µM
Cc1ccc2nc(-c3ccc([N+](=O)[O-])cc3)n(Cc3ccccc3)c2c1,broth dilution,ATCC29213 MSSA,,8 mg/L
CCn1cc(C(=O)O)c(=O)c2cc(F)c(N3CCNCC3)cc21,,MRSA,,250 mg/L
CCS(=O)(=O)c1cccc(-c2cc(C(=O)NC3CCN(C)CC3)c(C)c3[nH]c4ncc(C)cc4c23)c1,,NCTC8325,,> 30 µM
Cc1ccc2nc(-c3ccncc3)[nH]c2c1,broth dilution,ATCC29213 MSSA,,64 mg/L
CC1=NN(CNc2ccccc2[N+](=O)[O-])C(=O)C1=NNn1c(-c2ccccc2)nc2ccccc2c1=O,broth dilution,,24 h,50.4 µM
CN1CCN=C1c1ccc(NC(=O)c2ccc(C(=O)Nc3ccc(C4=NCCN4C)cc3)cc2)cc1,,,,8 mg/L
c1cncc(CN2CCC(n3ncc4c(N5CCOCC5)nc(-c5ccc6[nH]ccc6c5)nc43)CC2)c1,,NCTC8325,,> 30 µM
O=C1NC(=S)N/C1=C\c1ccc(-c2ccc(N(c3ccccc3)c3ccccc3)cc2)cc1,broth dilution,ATCC25923,,> 1000 mg/L
NC[C@H]1O[C@H](O[C@H]2[C@H](O)[C@@H](O[C@H]3O[C@H](CO)[C@@H](O)[C@H](N)[C@H]3O)[C@H](N)C[C@@H]2N)[C@H](N)C[C@@H]1O,,147,clinical isolate,6.25 µM
CC(C)Oc1c(NC(=O)c2ccc(NC(=O)[C@H](CC(N)=O)NC(=O)c3ccc(NC(=O)c4ccc([N+](=O)[O-])c(OC(C)C)c4O)cc3)cc2)ccc(C(=O)Nc2ccc(C(=O)O)cc2)c1O,,ATCC29213,,> 64 mg/L
COc1ncc(-c2ccc3nccc(-c4ccnnc4)c3c2)cc1NS(=O)(=O)c1ccc(F)cc1F,,NCTC8325,,> 30 µM
